Drawing on ChEMBL document CHEMBL2150970, “Synthesis, anticancer activities and molecular modeling studies of novel indole retinoid derivatives” (Eur J Med Chem, 2012), this text covers IC50, Ratio IC50 and Activity for six compounds.

Broadly, the IC50 is the concentration at which inhibition is half-maximal.

In one test the test system is Huh-7. Description: Cytotoxicity against human HuH7 cells after 3 days by SRB assay. The class given is functional, cell-based. The method, boiled down:
(§1)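 Human cancer cells grown in DMEM with 10% FCS and penicillin/streptomycin (CAMA-1 medium also had 1% sodium pyruvate), at 37 °C, 5% CO2. Seeded at 10⁴ cells/well, dosed 24 h later, and exposed 3 days. Fixed with ice-cold 10% TCA for 60 min, stained 10 min with 0.4% SRB at room temperature, washed with 1% acetic acid, dye dissolved in 10 mM Tris base, A515 read. Triplicate runs with matched DMSO controls; IC50 determined.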

In test [1] the test system is T47D. Put plainly: Cytotoxicity against human T47D cells after 3 days by SRB assay. In kind it is functional, cell-based. In short, it runs like this:
as §1
In general terms: In SRB staining, fixed cells bind dye roughly in proportion to their protein.

Another test has as its system HCT-116. Description: Cytotoxicity against human HCT116 cells after 3 days by SRB assay. In kind it is functional, cell-based. In short, it runs like this:
as §1

A further test concerns CAMA-1. Description: Cytotoxicity against human CAMA1 cells after 3 days by SRB assay. The class given is functional, cell-based. The conditions noted are these: CAMA-1, 72 h. In short, it runs like this: as §1
The subject of test [2] is MCF7. Description: Cytotoxicity against human MCF7 cells after 3 days by SRB assay. The conditions noted are these: MCF7, 72 h. In kind it is functional, cell-based. In short, it runs like this:
(§2)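 Cells at 10⁴/well were treated 24 h after seeding and exposed for three days. They were then fixed in ice-cold 10% TCA for 60 min at 4 °C, stained with 0.4% SRB for 10 min at room temperature, washed with 1% acetic acid and solubilised in 10 mM Tris base. Absorbance was read at 515 nm. IC₅₀ was determined in triplicate with DMSO vehicle controls.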

For another test, the system named is BT-474. Description: Cytotoxicity against human BT474 cells after 3 days by SRB assay. The class given is functional, cell-based. The conditions noted are these: BT-474, 72 h. In short, it runs like this:
as §2

The test system of test [3] is MDA-MB-453. Description: Cytotoxicity against human MDA-MB-453 cells after 3 days by SRB assay. The conditions noted are these: MDA-MB-453, 72 h. The class given is functional, cell-based. In short, it runs like this:
as §2

For a further test, the system named is BT-20. Description: Cytotoxicity against human BT20 cells after 3 days by SRB assay. The conditions noted are these: BT-20, 72 h. The class given is functional, cell-based. In short, it runs like this:
as §2

For a further test, the system named is SK-BR-3. Put plainly: Cytotoxicity against human SKBR3 cells after 3 days by SRB assay. The conditions noted are these: SK-BR-3, 72 h. The class given is functional, cell-based. In short, it runs like this:
as §2

The test system of test [4] is MDA-MB-361. Put plainly: Cytotoxicity against human MDA-MB-361 cells after 3 days by SRB assay. The class given is functional, cell-based. The conditions noted are these: MDA-MB-361, 72 h. In short, it runs like this: as §2
The test system of test [5] is MDA-MB-157. Description: Cytotoxicity against human MDA-MB-157 cells after 3 days by SRB assay. In kind it is functional, cell-based. The conditions noted are these: MDA-MB-157, 72 h. In short, it runs like this: as §2
Test [6] concerns MDA-MB-231. Put plainly: Cytotoxicity against human MDA-MB-231 cells after 3 days by SRB assay. The class given is functional, cell-based. The conditions noted are these: MDA-MB-231, 72 h. In short, it runs like this: as §2
The test system of the next test is ZR-75-1. Put plainly: Cytotoxicity against human ZR-75-1 cells after 3 days by SRB assay. The class given is functional, cell-based. The conditions noted are these: ZR-75-1, 72 h. The method, boiled down:
as §2

The subject of test [7] is MCF-12A. Description: Cytotoxicity against human MCF12A cells after 3 days by SRB assay. In kind it is cell-based. The conditions noted are these: 72 h. The method, boiled down:
as §2

Test [8] concerns MCF-12A. Description: Ratio of IC50 for human MCF12A cells to IC50 for human CAMA1 cells. The method, boiled down: (§3)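 Each IC50 came from the SRB assay after 3 days' exposure: 10⁴ cells/well, TCA fixation, 0.4% SRB, Tris solubilization, A515, triplicates, DMSO control. Ratio is immortalized normal breast MCF-12A IC50 over the breast cancer line's IC50. Media carried 10% FCS plus antibiotics: DMEM for most lines, DMEM with sodium pyruvate for CAMA-1/MDA-MB-157, glucose-rich RPMI for ZR-75-1, McCoy for SK-BR-3.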

Test [9] relates to T47D. Description: Ratio of IC50 for human MCF12A cells to IC50 for human T47D cells. In short, it runs like this:
as §3

In test [10] the test system is MCF7. Description: Ratio of IC50 for human MCF12A cells to IC50 for human MCF7 cells. The method, boiled down:
as §3

For test [11], the system named is MDA-MB-453. Description: Ratio of IC50 for human MCF12A cells to IC50 for human MDA-MB-453 cells. The method, boiled down: as §3
Test [12] has as its system MCF-12A. Description: Ratio of IC50 for human MCF12A cells to IC50 for human BT20 cells. In short, it runs like this: as §3
The test system of test [13] is MDA-MB-361. Description: Ratio of IC50 for human MCF12A cells to IC50 for human MDA-MB-361 cells. In short, it runs like this:
as §3

Test [14] deals with MDA-MB-157. Description: Ratio of IC50 for human MCF12A cells to IC50 for human MDA-MB-157 cells. The method, boiled down:
as §3

Test [15] has as its system T47D. Put plainly: Induction of apoptosis in ER-positive human T47D cells assessed as apoptotic cells at IC50 concentration after 3 days by Hoechst staining based fluorescent microscopy. The class given is functional, cell-based.
For test [16], the system named is MDA-MB-231. Description: Induction of apoptosis in ER-negative human MDA-MB-231 cells assessed as apoptotic cells at 1.83 uM after 3 days by Hoechst staining based fluorescent microscopy. The class given is functional, cell-based.
Test [17] deals with MDA-MB-231. Description: Induction of apoptosis in ER-negative human MDA-MB-231 cells assessed as apoptotic cells at 1.8 uM measured on day 2 by Annexin-V-FITC/propidium iodide staining based FACS flow cytometry. In kind it is functional. The method, boiled down: (§4)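 Cells seeded at 5×10⁵ per plate (37 °C, 5% CO2) and treated the following day at two concentrations. On days 2 and 4 after treatment, 1×10⁶ cells were stained with a FITC Annexin V/propidium iodide kit, kept on ice in the dark, and analysed at once on a FACSCalibur. Mean percentage of Annexin V+/PI+ cells is reported. Controls: matched DMSO, plus camptothecin and 1% v/v H2O2 as positive controls.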

In test [18] the test system is MDA-MB-231. Put plainly: Induction of apoptosis in ER-negative human MDA-MB-231 cells assessed as apoptotic cells at 1.8 uM measured on day 4 by Annexin-V-FITC/propidium iodide staining based FACS flow cytometry. In kind it is functional. The method, boiled down:
as §4

For test [19], the system named is MDA-MB-231. Description: Induction of apoptosis in ER-negative human MDA-MB-231 cells assessed as apoptotic cells at 3.6 uM measured on day 2 by Annexin-V-FITC/propidium iodide staining based FACS flow cytometry. In kind it is functional. The method, boiled down:
as §4
In general terms: In flow cytometry, cells or beads pass a laser one at a time.

The subject of test [20] is MDA-MB-231. Put plainly: Induction of apoptosis in ER-negative human MDA-MB-231 cells assessed as apoptotic cells at 3.6 uM measured on day 4 by Annexin-V-FITC/propidium iodide staining based FACS flow cytometry. The class given is functional. The method, boiled down:
as §4

Where [21] appears, read: Homo sapiens, Huh-7, 72 h, read-out: IC50.
The mark [22] stands for this setting: Homo sapiens, T47D, 72 h, read-out: IC50.
The mark [23] stands for this setting: Homo sapiens, HCT-116, 72 h, read-out: IC50.

SMILES strings stand for the structures. Active and inactive are the calls of the source. No cut-off for these calls is given here. Bounds are passed on as bounds.

Turning to `CC1(C)CCC(C)(C)c2cc(C(=O)/C=C/c3c[nH]c4ccc(Cl)cc34)ccc21`, the IC50 was 15400 nM in the test with Huh-7 (setting [21]), 13100 nM in the test with T47D [1] (setting [22]) and 10700 nM in the test on HCT-116 (setting [23]).
For `CC1(C)CCC(C)(C)c2cc(C(=O)/C=C/c3c[nH]c4ccc(C(=O)O)cc34)ccc21`, the IC50 result in the test with Huh-7 (huh-7), in the test with T47D [1] (t47d) and in the test with HCT-116 (hct-116) was “Not Active” each time.
Regarding `CC1(C)CCC(C)(C)c2cc(C(=O)/C=C/c3c[nH]c4ccccc34)ccc21`, the IC50 was less than 10 nM with Huh-7 (setting [21]); less than 10 nM in the test with CAMA-1; 100 nM in the test on T47D [1] (setting [22]); 20 nM in the test on HCT-116 (setting [23]); 1710 nM in the test with MCF7 [2]; 1910 nM in the test with BT-474. The IC50 is less than 10 nM in the test with MDA-MB-453 [3]; 1310 nM with BT-20; 1290 nM with SK-BR-3; 60 nM in the test with MDA-MB-361 [4]; 1460 nM in the test on MDA-MB-157 [5]; 1830 nM in the test on MDA-MB-231 [6]. Further, the IC50 with ZR-75-1 is 3880 nM; with MCF-12A [7], 3920 nM. For the same compound, the Ratio IC50 in the test with MCF-12A [8] is greater than 392; in the test on T47D [9] it was 3.38; in the test with MCF7 [10], 2.29; in the test with MDA-MB-453 [11], greater than 392; in the test with MCF-12A [12] it was 2.99; in the test on MDA-MB-361 [13], 65.3. Besides, in the test with MDA-MB-157 [14], the Ratio IC50 came to 2.68. The result in the test on T47D [15] and with MDA-MB-231 [16] was Active. The Activity worked out at 7.1% in the test on MDA-MB-231 [17], 10.53% in the test on MDA-MB-231 [18], 6.83% with MDA-MB-231 [19] and 15.62% in the test with MDA-MB-231 [20].
For the compound `COc1ccc2[nH]cc(/C=C/C(=O)c3ccc4c(c3)C(C)(C)CCC4(C)C)c2c1`, the IC50 is 15500 nM with Huh-7 (setting [21]), 11400 nM in the test on T47D [1] (setting [22]) and 13900 nM with HCT-116 (setting [23]).
Consider `CC[C@@]1(O)C(=O)OCc2c1cc1n(c2=O)Cc2cc3ccccc3nc2-1` [CAMPTOTHECIN], for which the IC50 is 60 nM in the test on Huh-7 (setting [21]); less than 10 nM in the test on T47D [1] (setting [22]); less than 10 nM in the test on HCT-116 (setting [23]); less than 10 nM in the test with MCF7 [2]; 12800 nM in the test on BT-474; less than 10 nM in the test on MDA-MB-453 [3]. Further, the IC50 in the test on BT-20 is less than 10 nM; with SK-BR-3, less than 10 nM; in the test on MDA-MB-361 [4] it was 170 nM; in the test on MDA-MB-157 [5], 20 nM; with MDA-MB-231 [6], less than 10 nM; in the test on ZR-75-1, less than 10 nM. In the test with MCF-12A [7], the IC50 is less than 10 nM.
Regarding `CC1(C)CCC(C)(C)c2cc(C(=O)/C=C/c3c[nH]c4ccc(Br)cc34)ccc21`, the IC50 in the test with Huh-7 (setting [21]) amounted to 14000 nM; in the test with T47D [1] (setting [22]) it was 11500 nM; in the test on HCT-116 (setting [23]) it was 10800 nM.
